pIC50, pKd: −log10 of the molar value. ≈ marks a conversion by molar mass, not a printed value.
How the values were obtained:
[1] = tested on: Penicillium digitatum; assay: Fungicidal activity against Penicillium digitatum assessed as inhibition of mycelium measured after 48 hr; assay type: functional, organism-based
In short: (§1)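 Poisoned-agar test on P. digitatum. Compounds in DMSO were mixed into molten agar at about 45–50 °C, at 1–50 μg/mL. Blank medium was the control. 5 mm plugs taken from the margins of actively growing mycelial colonies were placed at plate centres. Plates were run in triplicate at 26 °C in darkness. Colony diameter was read at 48 h; inhibition % = (control − treated diameter)/control diameter.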

[2] = tested on: Penicillium digitatum; assay: Fungicidal activity against Penicillium digitatum assessed as inhibition of mycelium at 1 ug/ml measured after 48 hr; assay type: functional; in short: as §1
[3] = tested on: Penicillium digitatum; assay: Fungicidal activity against Penicillium digitatum assessed as inhibition of mycelium at 50 ug/ml measured after 48 hr; assay type: functional; in short: as §1
[4] = tested on: Penicillium digitatum; assay: Fungicidal activity against Penicillium digitatum assessed as inhibition of mycelium at 10 ug/ml measured after 48 hr; assay type: functional; in short: as §1
[5] = tested on: Penicillium digitatum; assay: Fungicidal activity against Penicillium digitatum assessed as inhibition of mycelium at 5 ug/ml measured after 48 hr; assay type: functional; in short: as §1
[6] = molecular target: T1, P450 sterol 14-alpha-demethylase (Penicillium digitatum, UniProt E3SW77); assay: Binding affinity to Penicillium digitatum CYP51
T1 sequence (E3SW77 whole entry): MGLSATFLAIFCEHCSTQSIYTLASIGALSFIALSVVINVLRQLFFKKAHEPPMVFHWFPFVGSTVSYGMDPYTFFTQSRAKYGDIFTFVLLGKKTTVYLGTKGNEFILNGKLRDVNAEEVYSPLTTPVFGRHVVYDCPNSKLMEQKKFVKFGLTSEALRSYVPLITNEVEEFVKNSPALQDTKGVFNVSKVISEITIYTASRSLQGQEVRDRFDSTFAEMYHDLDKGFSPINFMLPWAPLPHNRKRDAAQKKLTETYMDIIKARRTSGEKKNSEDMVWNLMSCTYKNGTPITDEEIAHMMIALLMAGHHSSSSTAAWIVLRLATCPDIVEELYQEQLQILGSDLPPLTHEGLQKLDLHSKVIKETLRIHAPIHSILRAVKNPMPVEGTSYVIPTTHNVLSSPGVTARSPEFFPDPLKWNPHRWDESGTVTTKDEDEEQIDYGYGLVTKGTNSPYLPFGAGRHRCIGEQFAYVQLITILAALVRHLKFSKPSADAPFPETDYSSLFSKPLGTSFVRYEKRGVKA
In short: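 Recombinant His-tagged P. digitatum CYP51 from E. coli BL21(DE3), Ni-NTA purified, in 100 mM PBS pH 7.2. Difference spectra at 350−500 nm were recorded 1 min after adding compound at room temperature, with DMSO below 0.5%. Kd came from a Hanes−Woolf plot of [I] versus [I]/ΔA, using Amax from the saturated absorbance shift.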

[7] = tested on: Penicillium digitatum; assay: Fungicidal activity against Penicillium digitatum assessed as inhibition of mycelium at 25 ug/ml measured after 48 hr; assay type: functional; in short: as §1
[8] = molecular target: Penicillium digitatum; assay: Antifungal activity against Penicillium digitatum assessed as growth inhibition

Row | SMILES | IC50 [1] [µg/mL] | inhibition at 1 µg/mL [2] [%] | inhibition at 50 µg/mL [3] [%] | inhibition at 10 µg/mL [4] [%] | inhibition at 5 µg/mL [5] [%] | pKd [6] | inhibition at 25 µg/mL [7] [%] | pIC50 [8]
1 | CC(=O)CC1c2ccccc2N=C(n2ccnc2)N1C(C)C (configuration not stated) | 126 (≈ 425 µM) | 0 | 28 | 15 | 4 |  |  | 
2 | CCCCN1C(n2ccnc2)=Nc2ccccc2C1CC(C)=O (configuration not stated) | 15.6 (≈ 50.2 µM) | 5 | 100 | 29 | 14 | 4.88 | 57 | 4.30
3 | CC(=O)CC1c2ccccc2N=C(n2ccnc2)N1c1ccc(Cl)cc1 (configuration not stated) | 10.4 (≈ 28.5 µM) | 0 | 100 | 35 | 14 | 5.54 | 100 | 4.55
4 | CC(=O)CC1c2ccccc2N=C(n2ccnc2)N1c1ccc(F)cc1 (configuration not stated) | 4.14 (≈ 11.9 µM) | 9 | 100 | 86 | 52 | 6.01 | 100 | 4.93
5 | CC(=O)CC1c2ccccc2N=C(n2ccnc2)N1c1ccccc1 (configuration not stated) | 5.06 (≈ 15.3 µM) | 8 | 100 | 61 | 29 |  |  | 
6 | CC(=O)CC1c2cc(Cl)ccc2N=C(n2ccnc2)N1c1ccc(F)cc1 (configuration not stated) | 7.12 (≈ 18.6 µM) | 9 | 100 | 64 | 21 | 5.62 | 100 | 4.73
7 | CC(=O)CC1c2cc(Cl)ccc2N=C(n2cncn2)N1c1ccccc1 (configuration not stated) | > 50 |  | 8 |  |  |  |  | 
8 | CC(=O)CC1c2cc(Cl)ccc2N=C(n2cncn2)N1C(C)C (configuration not stated) | > 50 |  | 17 |  |  |  |  | 
9 | CC(=O)CC1c2ccccc2N=C(n2cncn2)N1c1ccccc1 (configuration not stated) | 129 (≈ 389 µM) | 0 | 24 | 11 | 0 |  |  | 
10 | CC(=O)CC1c2ccccc2N=C(n2cncn2)N1c1cccc(C)c1 (configuration not stated) | 60.1 (≈ 174 µM) | 0 | 44 | 19 | 12 |  |  | 
11 | CC(=O)CC1c2ccccc2N=C(n2cncn2)N1c1ccc(Cl)cc1 (configuration not stated) | > 50 |  | 10 |  |  |  |  | 
12 | CC(=O)CC1c2ccccc2N=C(n2cncn2)N1c1ccc(F)cc1 (configuration not stated) | > 50 |  | 14 |  |  |  |  | 
13 | CC(=O)CC1c2ccccc2N=C(n2cncn2)N1C(C)C (configuration not stated) | > 50 |  | 10 |  |  |  |  | 
14 | CC(C)(C)C(=O)CC1c2ccccc2N=C(n2cncn2)N1c1ccccc1 (configuration not stated) | 90 (≈ 241 µM) | 0 | 35 | 15 | 8 |  |  | 
15 | Cc1cccc(N2C(n3cncn3)=Nc3ccccc3C2CC(=O)C(C)(C)C)c1 (configuration not stated) | 67.1 (≈ 173 µM) | 0 | 40 | 22 | 8 |  |  | 
16 | CC(=O)CC1c2cc(Cl)ccc2N=C(n2ccnc2)N1C(C)C (configuration not stated) | 128 (≈ 387 µM) | 0 | 30 | 12 | 8 |  |  | 
17 | CC(C)(C)C(=O)C(Oc1ccc(Cl)cc1)n1cncn1 (configuration not stated) [TRIADIMEFON] |  | 0 | 100 | 60 | 27 |  | 100 | 
